Calb biofilm kill – mixture kills Candida albicans biofilm cells; C. albicans biofilm persisters + clotrimazole, fluorescence viability; primary screen in compound mixtures of four per well; inhibition, % at 7.6 µM; actives 0.02% (n = 120,000);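 active means inhibition above 30.3% in the primary screen of four-compound pools, then above 30% when the compound was retested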;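 further: compounds exposed to preformed 24 h biofilms for 48 h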
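System: C. albicans CAF4-2 wild-type biofilms; Medium: RPMI/MOPS medium, pH 7.0; Reagent: Clotrimazole, 50 µg/mL; Times: biofilm formation 24 h, compound exposure 48 h, 37 °C; Detection: 2-h Alamar Blue fluorescence, 535/590 nm excitation/emission; Evaluation: percent inhibition of biofilm viability.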
S1P3 antag-1 – blocks the human S1P3 receptor; CHO S1P3 NFAT-BLA reporter, FRET fluorescence, antagonist mode; inhibition, % at 4.98 µM; AID 485; Q99500; actives 0.27% (n = 170,000);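 active means inhibition above the plate cutoff, the mean inhibition of test wells on that plate plus 3 SD, cut at about 28% in these data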;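 further: cells challenged with S1P at its EC80 of 0.8 µM; blue over green emission ratio from cleaved BLA substrate after 4 h stimulation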
S1P4 agonist – agonists of human S1P4 receptor | O95977 | S1P4-expressing cell line, agonist reporter assay | AID 1509 | activation, % at 4.98 µM | actives 0.35% (n = 220,000); in the data active means activation above about 11%
Target sequence (O95977 whole entry, looked up): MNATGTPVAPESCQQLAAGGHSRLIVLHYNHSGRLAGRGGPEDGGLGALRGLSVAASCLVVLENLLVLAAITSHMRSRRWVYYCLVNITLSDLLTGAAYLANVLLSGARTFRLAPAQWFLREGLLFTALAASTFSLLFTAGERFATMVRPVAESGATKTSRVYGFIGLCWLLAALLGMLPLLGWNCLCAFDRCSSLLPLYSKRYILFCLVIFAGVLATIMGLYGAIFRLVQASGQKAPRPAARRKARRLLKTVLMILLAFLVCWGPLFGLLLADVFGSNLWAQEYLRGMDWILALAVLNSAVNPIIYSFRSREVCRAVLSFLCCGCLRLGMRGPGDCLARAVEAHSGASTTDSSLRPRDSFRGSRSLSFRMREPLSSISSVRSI
S1P4 antag – human S1P4 receptor antagonism; O95977; S1P4-expressing cells, antagonist mode, reporter read-out; inhibition, % at 4.98 µM; actives 0.26% (n = 220,000); in the data active means inhibition above about 29%
Pf gamet viab – P. falciparum stage V gametocyte viability inhibition | P. falciparum stage V gametocytes, ATP luminescence, 24 h | actives 0.065% (n = 150,000) | inhibition, % at 10.9 µM;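 active means inhibition above the mean plus 3 SD of compounds within the control limits, set per campaign, cut at about 38% in these data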
S1P3 antag-2 – human S1P3 receptor antagonism, confirmation. shares compounds with S1P3 antag-1. CHO S1P3 NFAT-BLA reporter, FRET, antagonist mode. inhibition, % at 4.98 µM. actives 30% (n = 240). AID 1429;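 active means inhibition above the hit threshold that was computed for the earlier primary screen, cut at about 30% in these data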
S1P4 agonist cf – human S1P4 agonism, confirmation. AID 1523. S1P4 agonist cell-based reporter assay. actives 7% (n = 740). shares compounds with S1P4 agonist. activation, % at 4.98 µM; in the data active means activation above about 12%
S1P1 agonist – activates human S1P1, counter-screen for S1P4 agonists | shares compounds with S1P4 agonist | S1P1 agonist cell-based assay, activation | activation, % at 4.98 µM | actives 4% (n = 740) | AID 1563; in the data active means activation above about 21%
S1P4 antag cf – human S1P4 antagonism, confirmation; actives 71% (n = 520); shares compounds with S1P4 antag; inhibition, % at 4.98 µM; S1P4-expressing cell line, antagonist mode, reporter read-out; AID 1524; in the data active means inhibition above about 30%
Hits are given with their value; ! = not active in a repeat. Only some compounds are listed: those with a hit (about 0.77% of all), similar ones and a draw of the others.

For CCN(CC)C(=O)c1ccc(NC(=O)CCCSc2ccccc2)cc1 the results were Calb biofilm kill inactive, S1P3 antag-1 inactive, S1P4 agonist inactive, S1P4 antag inactive and Pf gamet viab inactive.
`CC(=O)NC1CC2CCC(C1)N2` (stereo not drawn) gave S1P3 antag-1 inactive, S1P4 agonist inactive, S1P4 antag inactive and Pf gamet viab inactive.
`CC(C)CCNC(=O)c1c(N)n(CC2CCCO2)c2nc3ccccc3nc12` (stereo not drawn) gave S1P4 agonist 12, S1P4 antag inactive, Pf gamet viab inactive, S1P4 agonist cf inactive and S1P1 agonist inactive.
Screening Cn1ncnc2c(=O)n(C)c(=O)nc1-2 returned S1P3 antag-1 105.
O=C(NC1(C(F)(F)F)Oc2ccc(Cl)cc2O1)N1CCC2(CC1)OCCO2 (stereo not drawn) was read as S1P4 agonist inactive, S1P4 antag 42 and Pf gamet viab inactive.
`CC(=O)NC1CC2CCCC(C1)N2` (stereo not drawn) gave S1P3 antag-1 inactive, S1P4 agonist 25, S1P4 antag inactive, S1P4 agonist cf inactive and S1P1 agonist inactive.
S=C1CN=C(c2ccccc2Cl)c2cc(Cl)ccc2N1 was read as Calb biofilm kill inactive, S1P4 agonist 27, S1P4 antag inactive, Pf gamet viab inactive, S1P4 agonist cf inactive and S1P1 agonist inactive.
For C/C(=N\N1CCN(C)CC1)c1c(O)n(Cc2ccccc2)c(=O)[nH]c1=O the results were Calb biofilm kill inactive, S1P3 antag-1 inactive, S1P4 agonist inactive, S1P4 antag inactive and Pf gamet viab inactive.
O=C(NC1(C(F)(F)F)Oc2ccccc2O1)N1CCC2(CC1)OCCO2 was read as Calb biofilm kill inactive, S1P4 agonist inactive and S1P4 antag inactive.
Screening COCCN1Cc2cc(=O)n3c([nH]c4ccccc43)c2C1=N returned Calb biofilm kill inactive, S1P3 antag-1 inactive, S1P4 agonist inactive, S1P4 antag inactive and Pf gamet viab inactive.
Screening CN1CCN(c2nc3ccccn3c(=O)c2C=C2C(=O)N(C)C(=O)N(C)C2=O)CC1 returned Calb biofilm kill inactive, S1P3 antag-1 inactive, S1P4 agonist inactive and S1P4 antag inactive.
`C[C@H]1C[C@@H](C)C(=O)[C@@H]([C@H](O)CC2CC(=O)NC(=O)C2)C1` gave Calb biofilm kill inactive, S1P3 antag-1 84, S1P4 agonist inactive, S1P4 antag inactive and S1P3 antag-2 82.
`N#CC(C#N)=Cc1ccc(N2CCCC2)cc1` gave Calb biofilm kill inactive, S1P3 antag-1 inactive, S1P4 agonist inactive, S1P4 antag inactive and Pf gamet viab inactive.
Screening O=C(COC(=O)Cc1ccccc1)Nc1ccc(Cl)cn1 returned Calb biofilm kill inactive, S1P3 antag-1 36, S1P4 agonist inactive, S1P4 antag inactive, Pf gamet viab inactive and S1P3 antag-2 inactive.
For c1ccc(C2OCCN3CCCCC23)cc1 (stereo not drawn) the results were Calb biofilm kill inactive, S1P3 antag-1 inactive, S1P4 agonist 241, S1P4 antag inactive and Pf gamet viab inactive.
CN1CCC2(CC1)CC(NC=O)c1ccccc1O2 (stereo not drawn) was read as Calb biofilm kill inactive, S1P3 antag-1 inactive, S1P4 agonist 13, S1P4 antag inactive, Pf gamet viab inactive, S1P4 agonist cf inactive and S1P1 agonist inactive.
Cc1ccc2c(c1)C1CN(C)CCC1N2C(=O)Cc1cccs1 (stereo not drawn) was read as S1P3 antag-1 inactive, S1P4 agonist inactive, S1P4 antag inactive and Pf gamet viab inactive.
Screening Cc1ccc2c(c1)C1CN(C)CCC1N2C(=O)COc1ccc(S(=O)(=O)N2CCOCC2)cc1 (stereo not drawn) returned S1P3 antag-1 76, S1P4 agonist inactive, S1P4 antag inactive and Pf gamet viab inactive.
For CCC(C)n1c(O)c(/C=N/Nc2ccccc2)c(=O)[nH]c1=S (stereo not drawn) the results were Calb biofilm kill inactive, S1P3 antag-1 inactive, S1P4 agonist inactive, S1P4 antag inactive and Pf gamet viab inactive.
Screening CCCCCOc1ccc(C)cc1CN(CCCl)CCCl returned Calb biofilm kill inactive, S1P3 antag-1 inactive, S1P4 agonist inactive, S1P4 antag inactive and Pf gamet viab inactive.
For Cc1cc2c(C(C)C)c(O)c(O)c(C=O)c2c(O)c1-c1c(C)cc2c(C(C)C)c(O)c(O)c(C=O)c2c1O the results were Calb biofilm kill inactive, S1P3 antag-1 inactive, S1P4 agonist inactive and S1P4 antag 32!.
Screening CN[C@H]1C[C@H]2O[C@@](C)([C@H]1OC)n1c3ccccc3c3c4c(c5c6ccccc6n2c5c31)C(=O)NC4 returned Calb biofilm kill inactive, S1P3 antag-1 109, S1P4 agonist inactive, S1P4 antag 105, S1P3 antag-2 121 and S1P4 antag cf 117.
For CCN(CC)C(=O)c1ccc(NC(=O)Nc2ccccc2F)cc1 the results were Calb biofilm kill inactive, S1P3 antag-1 inactive, S1P4 agonist inactive, S1P4 antag inactive and Pf gamet viab 42.
COCCNC(=O)c1c(NC(=O)c2ccco2)n(Cc2ccccc2)c2nc3ccccc3nc12 was read as S1P3 antag-1 inactive, S1P4 agonist inactive and S1P4 antag inactive.
Screening CCOc1ccc(-c2c(C)n(-c3ccc(OCC)cc3)c3[n+]2CCCCC3)cc1 returned Calb biofilm kill inactive, S1P3 antag-1 40, S1P4 agonist inactive, S1P4 antag inactive, Pf gamet viab inactive and S1P3 antag-2 inactive.
`CCOC(=O)c1c(-n2c(C)cc(C=C3C(=O)NC(=O)NC3=O)c2C)sc2c1CCCC2` gave S1P4 agonist 12, S1P4 antag inactive, Pf gamet viab inactive, S1P4 agonist cf 29 and S1P1 agonist inactive.
Screening CCOc1ccc(-n2c(-c3ccoc3)nc3ccccc3c2=O)cc1 returned S1P4 agonist inactive, S1P4 antag inactive and Pf gamet viab inactive.
Screening CCC(C)NC(=O)c1c(N)n(CC2CCCO2)c2nc3ccccc3nc12 (stereo not drawn) returned S1P3 antag-1 inactive, S1P4 agonist inactive and S1P4 antag inactive.
For COCCCNC(=O)c1c(NC(=O)c2ccccc2Cl)n(Cc2ccccc2)c2nc3ccccc3nc12 the results were S1P4 agonist 12, S1P4 antag inactive, Pf gamet viab inactive, S1P4 agonist cf inactive and S1P1 agonist inactive.
For Cc1ccc(CN2C3CCCC2CC(NC(=S)NCc2ccccc2)C3)cc1 (stereo not drawn) the results were Calb biofilm kill inactive, S1P3 antag-1 inactive, S1P4 agonist inactive, S1P4 antag inactive and Pf gamet viab inactive.

Source: PubChem BioAssay
